These results are taken from ChEMBL document CHEMBL1134368, “Alpha(2) adrenoceptor agonists as potential analgesic agents. 3. Imidazolylmethylthiophenes” (J Med Chem, 2001).

SMILES strings stand for the structures. Calls of active or inactive are those of the source. No cut-off for these calls is given here.

The test system of assay [1] is Rattus norvegicus. The experiment in a line: In vivo antinociceptive activity was determined using in rat abdominal irritant test (RAIT) assay. Format: functional. Particulars: Abdomen.
In assay [2] the test system is Mus musculus. The assay is described as follows: In vivo antinociceptive activity was determined by mouse abdominal irritant test (MAIT) in male pathogen free albino CD-1 mice. The arrangement: concentration or dose not given beside the values. The class given is functional, Abdomen. In short, it runs like this: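 Mice were dosed orally by gavage at several doses, with vehicle controls. Acetylcholine bromide was given at 5.5 mg/kg ip at set intervals later, and writhing was observed. Percent antinociception was calculated per dose from responders per group. ED50 and 95% confidence limits came from Litchfield-Wilcoxon probit analysis with a chi-square linearity test.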

Assay [3] concerns Rattus norvegicus. The experiment in a line: In vivo antinociceptive activity was determined using in Rat abdominal irritant test(RAIT) assay; IA=inactive. The class given is functional, organism-based. As to conditions: Abdomen.
The species named for assay [4] is Rattus norvegicus. The assay is described as follows: QT interval was determined during cardiovascular test in normotensive male albino Long-Evans rat. Format: functional, Heart. The arrangement: concentration or dose not given beside the values.
Assay [5] has as its target Adrenergic receptor alpha-2 (Rattus norvegicus) (UniProt P22086+P19328+P22909). The experiment in a line: compounds were tested for agonistic activity in Alpha2 Adrenoceptor in Rat abdominal irritant test (RAIT). The class given is functional. As to conditions: Abdomen.
The species named for assay [6] is Rattus norvegicus. The assay is described as follows: QT interval was determined during cardiovascular test in normotensive male albino Long-Evans rat; delta QT. Format: functional, Heart.
Assay [7] has as its system Mus musculus. The experiment in a line: In vivo antinociceptive activity was determined by Mouse abdominal irritant test (MAIT)in male pathogen free albino CD-1 mice at 30 mg/kg. The class given is functional. As to conditions: Abdomen. In short, it runs like this: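 Compound or vehicle was given to mice by oral gavage at 30 mg/kg. After set intervals, acetylcholine bromide was injected at 5.5 mg/kg ip. Percent inhibition was the percentage of responders per group.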

The species entered for assay [8] is Rattus norvegicus. The experiment in a line: QT interval was determined during cardiovascular test in normotensive male albino Long-Evans rat;delta QT. The class given is functional, Heart.
In assay [9] the target is T1, Alpha-2C adrenergic receptor (Rattus norvegicus, UniProt P22086).
T1 sequence (P22086 whole entry): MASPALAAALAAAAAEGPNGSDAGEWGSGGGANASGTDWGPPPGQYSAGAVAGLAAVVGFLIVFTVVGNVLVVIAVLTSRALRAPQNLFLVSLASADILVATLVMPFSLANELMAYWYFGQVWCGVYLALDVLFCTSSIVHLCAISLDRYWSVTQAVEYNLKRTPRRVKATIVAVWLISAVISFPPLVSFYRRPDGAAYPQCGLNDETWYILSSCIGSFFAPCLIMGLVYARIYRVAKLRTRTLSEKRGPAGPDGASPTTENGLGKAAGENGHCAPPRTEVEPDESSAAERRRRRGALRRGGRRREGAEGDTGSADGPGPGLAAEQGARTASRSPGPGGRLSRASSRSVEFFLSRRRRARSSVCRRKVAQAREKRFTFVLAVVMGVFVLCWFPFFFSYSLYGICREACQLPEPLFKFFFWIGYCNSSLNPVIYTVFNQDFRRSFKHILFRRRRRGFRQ
The experiment in a line: In vitro binding affinity against alpha-2C adrenergic receptor of male Wistar rat.

Sequence of Adrenergic receptor alpha-2 (Rattus norvegicus) (P19328 whole entry, looked up, one chain of several): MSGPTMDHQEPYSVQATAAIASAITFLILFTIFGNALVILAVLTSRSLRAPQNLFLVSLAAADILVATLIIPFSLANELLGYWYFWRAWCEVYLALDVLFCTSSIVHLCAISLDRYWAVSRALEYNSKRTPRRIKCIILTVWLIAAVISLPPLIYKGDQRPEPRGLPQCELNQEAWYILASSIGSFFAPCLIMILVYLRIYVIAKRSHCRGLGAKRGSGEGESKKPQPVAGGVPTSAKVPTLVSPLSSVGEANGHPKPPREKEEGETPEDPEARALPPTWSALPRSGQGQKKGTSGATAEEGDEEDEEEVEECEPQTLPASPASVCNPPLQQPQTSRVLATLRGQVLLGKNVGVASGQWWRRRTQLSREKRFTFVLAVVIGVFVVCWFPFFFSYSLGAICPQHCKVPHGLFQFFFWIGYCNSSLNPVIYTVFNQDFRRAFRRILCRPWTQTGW
Sequence of Adrenergic receptor alpha-2 (Rattus norvegicus) (P22909 whole entry, looked up, one chain of several): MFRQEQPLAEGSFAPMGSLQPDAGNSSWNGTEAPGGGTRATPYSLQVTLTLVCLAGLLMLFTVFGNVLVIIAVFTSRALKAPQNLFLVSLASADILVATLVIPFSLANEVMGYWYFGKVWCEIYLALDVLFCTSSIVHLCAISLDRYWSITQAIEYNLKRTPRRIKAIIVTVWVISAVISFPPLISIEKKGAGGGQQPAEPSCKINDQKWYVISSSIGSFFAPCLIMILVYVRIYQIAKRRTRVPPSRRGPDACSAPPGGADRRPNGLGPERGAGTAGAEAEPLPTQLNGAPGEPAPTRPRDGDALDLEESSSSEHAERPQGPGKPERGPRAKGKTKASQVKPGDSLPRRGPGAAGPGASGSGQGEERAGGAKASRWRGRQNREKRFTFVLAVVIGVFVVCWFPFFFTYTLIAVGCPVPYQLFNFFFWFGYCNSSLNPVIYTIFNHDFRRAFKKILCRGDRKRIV

Take `Cc1ccsc1C(C)c1c[nH]cn1.Cl` (stereo not given): the ED50 (in general, the dose that gives a 50% effect, or the effect in half of the subjects) in assay [1] was determined as 2.2 mg/kg. In addition, the Inhibition – broadly, how much of the control response was suppressed – in [2] is on record as 100%. In the same order, the values of `COC(c1c[nH]cn1)c1cscc1C.O=C(O)/C=C/C(=O)O` (stereo not given) are 4.4 mg/kg and 100%. Regarding `Cc1csc(C(C)c2c[nH]cn2)c1C` (stereo not given), the IA result in assay [3] is “inactive”. On to `CCc1cscc1Cc1c[nH]cn1.O=C(O)/C=C/C(=O)O`, for which it took a dose of 0.32 mg/kg to reach the 50% effect level in [1] (ED50). This molecule yielded an Inhibition in assay [2] of 100%. In addition, the Activity in [4] came to 48%. As for `CC(c1c[nH]cn1)c1sccc1Br.Cl` (stereo not given), in assay [1], it took a dose of 0.97 mg/kg to reach the 50% effect level (ED50). Moreover, the Inhibition in assay [2] was 100%. In assay [2], `Brc1sccc1Cc1c[nH]cn1.O=C(O)/C=C/C(=O)O` returned an Inhibition of 100%. This molecule gave an ED50 in [5] of 1.1 mg/kg. As to `Cc1ccsc1Cc1c[nH]cn1.Cl`, in [1], the 50% effect level (ED50) was put at a dose of 0.87 mg/kg. In assay [6], this molecule registered an Activity of 22%. In assay [7], at 30 mg/kg the inhibition in vivo was 100%. Consider `Cc1cscc1Cc1c[nH]cn1.O=C(O)/C=C/C(=O)O`, for which the 50% effect level in [1] (ED50) was put at a dose of 0.35 mg/kg. The same molecule yielded an Inhibition in assay [2] of 100%. The same molecule returned an Activity in [4] of 34%. Turning to `Cl.c1ccc2sc(Cc3c[nH]cn3)cc2c1`, the Inhibition in [2] is recorded as 20%. As for `CCC(c1c[nH]cn1)c1sccc1C.O=C(O)/C=C/C(=O)O` (stereo not given), the Inhibition in assay [2] was determined as 100%. In addition, the IA entry in assay [3] was “inactive”. Take `Cc1cccc([C@H](C)c2c[nH]cn2)c1C` [DEXMEDETOMIDINE]: the ED50 in [1] is 0.12 mg/kg.

`COC(c1c[nH]cn1)c1sccc1Br.O=C(O)/C=C/C(=O)O` (stereo not given) returned an Inhibition in assay [2] of 53%. Molecule `CCC(c1c[nH]cn1)c1cscc1C.O=C(O)/C=C/C(=O)O` (stereo not given) came in with an ED50 in assay [1] of 2.6 mg/kg. The Inhibition in assay [2] is on record as 100%. `Cc1sccc1C(C)c1c[nH]cn1.O=C(O)/C=C/C(=O)O` (stereo not given): it took a dose of 1.6 mg/kg to reach the 50% effect level in assay [1] (ED50). The molecule further came in with an Inhibition in [2] of 100%. `CC(c1c[nH]cn1)c1sccc1Br` (stereo not given) came in with an ED50 in assay [1] of 0.97 mg/kg. The same molecule displayed an Activity in [8] of 23%.

Regarding `Cc1ccc(Cc2c[nH]cn2)s1`, in [7], the inhibition in vivo (as a rule, the relative decrease from the control value, in per cent) at 30 mg/kg was 33%. In turn, `CCc1sccc1Cc1c[nH]cn1.O=C(O)/C=C/C(=O)O` showed an ED50 in [1] of 0.27 mg/kg. In assay [2], this molecule displayed an Inhibition of 100%. This molecule also had an Activity in [4] of 28%. `Clc1cc(Cc2c[nH]cn2)c(Cl)s1.O=C(O)/C=C/C(=O)O` came in with an ED50 in [1] of 3.2 mg/kg. The Inhibition in assay [2] stood at 100%. The like results for `O=C(O)/C=C/C(=O)O.c1nc(Cc2ccsc2)c[nH]1` were, in that order, 0.97 mg/kg and 100%.

In assay [1], `Brc1csc(Cc2c[nH]cn2)c1.Cl` came in with an ED50 of 5.2 mg/kg. Moreover, the Ki (as a rule, the dissociation constant of the complex between target and ligand, obtained from inhibition or displacement) in assay [9] turned out to be 1.4 nM. In [2], the Inhibition is recorded as 80%.

On to `Cc1cc(Cc2c[nH]cn2)c(C)s1.O=C(O)/C=C/C(=O)O`, for which the 50% effective dose (ED50) in [1] came to 0.9 mg/kg. The molecule also had an Inhibition in [2] of 100%. The like results for `CC(c1c[nH]cn1)c1cscc1Br.O=C(O)/C=C/C(=O)O` (stereo not given) were, in that order, 0.31 mg/kg and 100%. In turn, `Brc1ccsc1Cc1c[nH]cn1.Cl` registered an ED50 in assay [1] of 2 mg/kg. The molecule further showed an inhibition in vivo at 30 mg/kg in [7] of 100%. In the case of `c1csc(Cc2c[nH]cn2)c1`, in [7], the inhibition in vivo at 30 mg/kg is 60%. The molecule `Cc1sccc1Cc1c[nH]cn1.O=C(O)/C=C/C(=O)O` registered a 50% effective dose (ED50) in assay [1] of 0.89 mg/kg. The Inhibition in [2] turned out to be 100%.

As for `Cl.c1nc(Cc2cc3c(s2)CCCC3)c[nH]1`, the Inhibition in [2] was 7%. On the same count and under the same terms, the value for `Cc1ccsc1C1(c2c[nH]cn2)CC1.O=C(O)/C=C/C(=O)O` was 40%; that for `Cc1csc(C)c1Cc1c[nH]cn1.O=C(O)/C=C/C(=O)O` was 100%. In the case of `CCc1cc(Cc2c[nH]cn2)c(CC)s1.O=C(O)/C=C/C(=O)O`, in [1], the ED50 stood at 0.31 mg/kg. The Inhibition in assay [2] was determined as 100%.

With `O=C(O)/C=C/C(=O)O.c1ccc2c(Cc3c[nH]cn3)csc2c1`, in assay [1], the 50% effect level (ED50) was put at a dose of 0.44 mg/kg. This molecule came in with an Inhibition in assay [2] of 0.441%. The molecule `CCc1cscc1C(C)c1c[nH]cn1.O=C(O)/C=C/C(=O)O` (stereo not given) displayed an ED50 in assay [1] of 0.48 mg/kg. Moreover, in assay [2], the Inhibition is given as 100%. Besides, the Activity in assay [4] amounted to 32%. In [2], `CC(C)c1cc(Cc2c[nH]cn2)c(C(C)C)s1.O=C(O)/C=C/C(=O)O` returned an Inhibition of 40%. For `CC(c1c[nH]cn1)c1cscc1Br` (stereo not given), the Activity in assay [6] stood at 20%. For the molecule `Cc1csc(Cc2c[nH]cn2)c1C.Cl`, in assay [1], the ED50 was determined as 4.7 mg/kg. In assay [7], this molecule returned an inhibition in vivo at 30 mg/kg of 100%.

Consider `Brc1csc(Cc2c[nH]cn2)c1Br.Cl`, for which the 50% effect level in [1] (ED50) was put at a dose of 7.1 mg/kg. For the same molecule, in [2], the Inhibition was 93%.

The molecule `COC(c1c[nH]cn1)c1cscc1Br.O=C(O)/C=C/C(=O)O` (stereo not given) gave an ED50 in assay [1] of 3.6 mg/kg. Moreover, in [2], the Inhibition is 100%. The like results for `Cc1cscc1C(C)c1c[nH]cn1.O=C(O)/C=C/C(=O)O` (stereo not given) were, in that order, 0.27 mg/kg and 100%. `Brc1cscc1Cc1c[nH]cn1.O=C(O)/C=C/C(=O)O` registered a median effective dose (ED50) in [1] of 0.38 mg/kg. The Inhibition in [2] is 100%. For the same molecule, the Activity in [4] amounted to 11%.

`Cc1ccsc1C(C)c1c[nH]cn1` (single isomer, unassigned; (+)) came in with an ED50 in assay [1] of 1.18 mg/kg. Besides, the Activity in assay [6] worked out at 24%. `CC(c1c[nH]cn1)c1scc(Br)c1Br.O=C(O)/C=C/C(=O)O` (stereo not given) had an Inhibition in [2] of 80%.
